In ChEMBL document CHEMBL4811254, “Beyond Basicity: Discovery of Nonbasic DENV-2 Protease Inhibitors with Potent Activity in Cell Culture” (J Med Chem, 2021):
The source made the active and inactive calls.

What was measured:
[1] = Half life in Sprague-Dawley rat liver microsomes at 100 uM incubated for 60 mins in presence of NADPH by HPLC analysis; type: ADME, Microsome
Outline: (§1)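 Rat liver microsomes; samples incubated 60 min at 37 °C, parent compound depletion monitored.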

Trypsin (Homo sapiens) = Trypsin (Homo sapiens) (UniProt P07477+P07478+P35030); assay: Inhibition of trypsin (unknown origin) using Boc-Val-Pro-Arg-AMC as substrate at 50 uM preincubated with enzyme for 15 mins followed by substrate addition and measured for 15 mins by fluorimetric assay; type: protein assay; details: time 30.0 min
[2] = molecular target: Genome polyprotein (dengue virus type 2) (UniProt P29990); assay: Inhibition of NS2B-NS3 protease in DENV2proHeLa system assessed as inhibition of luciferase signal at 12.5 uM incubated for 24 hrs by luciferase reporter gene assay; type: cell-based; details: HeLa
Outline: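 Stable DENV2proHeLa cells seeded at 2 × 10⁴/well and dosed immediately, then incubated 24 h at 37 °C. Cells lysed 15 min at room temperature. Luciferase read with coelenterazine (2.75 μM in PBS) injection, luminescence 5 s. Triplicates; percent inhibition calculated relative to untreated control; background from cell-free wells.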

dengue virus type 2 [3] = assay: Antiviral activity against DENV2 infected in human Huh7 cells assessed as reduction in virus titer in cell supernatant by measuring inhibition of plaque formation using VeroE6 cells preincubated with viral infected Huh7 cells for 48 hrs and measured following infection of VeroE6 cells with supernatants for 7 days by plaque assay based crystal violet staining analysis; type: functional, organism-based, Huh-7; details: for EC50: Huh-7; for EC90: Huh-7, 216 h, time 9 day
Outline: (§2)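 Huh-7 cells seeded at 1 × 10⁴/well and incubated overnight. Infected with DENV-2 at MOI 1 for 2 h, then medium changed and compound added. […] Pooled supernatants titred by plaque assay on VeroE6 cells: 10⁻¹ to 10⁻⁶ dilutions, 1 h infection, 7 days, formaldehyde fix, crystal violet.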

[4] = Passive membrane permeability of the compound in phosphate buffered saline assessed as concentration of the compound in donor plate at 200 uM incubated for 5 hrs by PAMPA assay based HPLC analysis; type: ADME
Outline: (§3)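 Precoated trilayer PAMPA, 5 h incubation. Acceptor and donor concentrations measured after 5 h. Permeability and mass retention calculated by a literature method.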

[5] = molecular target: Genome polyprotein (dengue virus type 2) (UniProt P29990); assay: Inhibition of DENV2 NS2B-NS3 protease expressed in Escherichia coli BL21 lambda(DE3) using FRET substrate preincubated with enzyme for 15 mins in presence of detergent CHAPS followed by substrate addition for 15 mins by fluorescence based analysis; details: time 30.0 min
[6] = Passive membrane permeability of the compound in phosphate buffered saline at 200 uM incubated for 5 hrs by PAMPA assay based HPLC analysis; type: ADME; details: for Papp at 5 h, 200 µM: PAMPA, read-out: permeability; outline: as §3
[7] = molecular target: Prothrombin (Homo sapiens) (UniProt P00734); assay: Inhibition of thrombin in human plasma using Boc-Val-Pro-Arg-AMC as substrate at 25 uM preincubated with enzyme for 15 mins followed by substrate addition and measured for 15 mins by fluorimetric assay; type: cell-free; details: time 30.0 min
dengue virus type 2 [8] = assay: Antiviral activity against DENV2 infected in human Huh7 cells assessed as reduction in virus titer in cell supernatant by measuring inhibition of plaque formation using VeroE6 cells at 12.5 uM preincubated with viral infected Huh7 cells for 48 hrs and measured following infection of VeroE6 cells with supernatants for 7 days by plaque assay based crystal violet staining analysis; type: functional; details: Huh-7, 216 h, time 9 day; outline: as §2
[9] = Passive membrane permeability of the compound in phosphate buffered saline assessed as concentration of the compound in acceptor plate at 200 uM incubated for 5 hrs by PAMPA assay based HPLC analysis; type: ADME; outline: as §3
[10] = Stability of the compound assessed as bovine pancreas alphachymotrypsin-mediated parent compound depletion at 0.1 mg/ml incubated for 120 mins by HPLC analysis; type: ADME, Bos taurus; details: cattle, bovine pancreas alpha-chymotrypsin, read-out: Drug degradation
Outline: (§4)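 Compound incubated with α-chymotrypsin or bovine trypsin in buffer for 120 min at 37 °C; parent compound depletion monitored.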

[11] = Cytotoxicity against human HeLa cells assessed as reduction in cell viability incubated for 24 hrs by CellTiter-Blue assay; type: cell-based
Outline: (§5)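 Viability by CellTiter-Blue in HeLa or Huh-7 cells exposed to compound dilutions. Plates run in parallel with the reporter assay (HeLa) or the virus titer assay (Huh-7).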

[12] = Passive membrane permeability of the compound in phosphate buffered saline assessed as mass retention of the compound at 200 uM incubated for 5 hrs by PAMPA assay based HPLC analysis; type: ADME; outline: as §3
Huh-7 [13] = assay: Cytotoxicity against human Huh-7 cells assessed as reduction in cell viability at 12.5 uM incubated for 48 hrs by CellTiter-Blue assay; type: cell-based; details: huh-7, 48 h; outline: as §5
Genome polyprotein [14] = molecular target: T1, Genome polyprotein (dengue virus type 2, UniProt P29990); assay: Inhibition of NS2B-NS3 protease in DENV2proHeLa system assessed as inhibition of luciferase signal incubated for 24 hrs by luciferase reporter gene assay; type: cell-based, HeLa
Outline: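 HeLa cells stably carrying the reporter system, 2 × 10⁴ per well, given inhibitor at seeding and held 24 h at 37 °C. Cells lysed 15 min at room temperature. Luciferase read for 5 s after injecting coelenterazine (2.75 μM in PBS). Triplicate wells per concentration; percent inhibition taken against untreated cells. EC50/EC90 from 4-parameter dose-response fit, background from cell-free wells subtracted.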

[15] = Stability of the compound assessed as bovine pancreas trypsin-mediated parent compound depletion at 0.1 mg/ml incubated for 120 mins by HPLC analysis; type: ADME, Bos taurus; details: cattle; for metabolised at 2 h, 0.1 mg/ml: bovine pancreas trypsin, read-out: Drug degradation; outline: as §4
[16] = Stability of the compound assessed as bovine pancreas alphachymotrypsin-mediated parent compound depletion by measuring parent compound remaining at 0.1 mg/ml incubated for 120 mins by HPLC analysis; type: ADME, Bos taurus; details: cattle, bovine pancreas alpha-chymotrypsin, read-out: Stabilty; outline: as §4
[17] = molecular target: Genome polyprotein (dengue virus type 2) (UniProt P29990); assay: Competitive inhibition of DENV2 NS2B-NS3 protease expressed in Escherichia coli BL21 lambda(DE3) assessed as increase in Km without change in Vmax using FRET substrate preincubated with enzyme for 15 mins followed by substrate addition for 15 mins by Michaelis-Menten based analysis; details: time 30.0 min
[18] = molecular target: Genome polyprotein (West Nile virus) (UniProt P06935); assay: Inhibition of WNV NS2B-NS3 protease expressed in Escherichia coli BL21 lambda(DE3) using FRET substrate preincubated with enzyme for 15 mins in presence of detergent CHAPS followed by substrate addition for 15 mins by fluorescence based analysis; details: time 30.0 min
[19] = Metabolic stability in Sprague-Dawley rat liver microsomes at 100 uM incubated for 60 mins in presence of NADPH by HPLC analysis; type: ADME, Microsome; details: 1 h; outline: as §1
Genome polyprotein [20] = molecular target: T1, Genome polyprotein; assay: Competitive inhibition of DENV2 NS2B-NS3 protease expressed in Escherichia coli BL21 lambda(DE3) using FRET substrate preincubated with enzyme for 15 mins followed by varying concentrations of substrate addition for 15 mins by Cheng-Prusoff plot analysis
Genome polyprotein [21] = molecular target: T1, Genome polyprotein; assay: Competitive inhibition of DENV2 NS2B-NS3 protease expressed in Escherichia coli BL21 lambda(DE3) using FRET substrate preincubated with enzyme for 15 mins followed by substrate addition for 15 mins by Michaelis-Menten based analysis
Huh-7 [22] = assay: Cytotoxicity against human Huh-7 cells assessed as reduction in cell viability at 10 uM incubated for 48 hrs by CellTiter-Blue assay; type: cell-based; details: huh-7, 48 h; outline: as §5
dengue virus type 2 [23] = assay: Antiviral activity against DENV2 infected in human Huh7 cells assessed as reduction in virus titer in cell supernatant by measuring inhibition of plaque formation using VeroE6 cells at 10 uM preincubated with viral infected Huh7 cells for 48 hrs and measured following infection of VeroE6 cells with supernatants for 7 days by plaque assay based crystal violet staining analysis; type: functional; details: Huh-7, 216 h, time 9 day

Chain of Genome polyprotein (West Nile virus) (P06935 whole entry): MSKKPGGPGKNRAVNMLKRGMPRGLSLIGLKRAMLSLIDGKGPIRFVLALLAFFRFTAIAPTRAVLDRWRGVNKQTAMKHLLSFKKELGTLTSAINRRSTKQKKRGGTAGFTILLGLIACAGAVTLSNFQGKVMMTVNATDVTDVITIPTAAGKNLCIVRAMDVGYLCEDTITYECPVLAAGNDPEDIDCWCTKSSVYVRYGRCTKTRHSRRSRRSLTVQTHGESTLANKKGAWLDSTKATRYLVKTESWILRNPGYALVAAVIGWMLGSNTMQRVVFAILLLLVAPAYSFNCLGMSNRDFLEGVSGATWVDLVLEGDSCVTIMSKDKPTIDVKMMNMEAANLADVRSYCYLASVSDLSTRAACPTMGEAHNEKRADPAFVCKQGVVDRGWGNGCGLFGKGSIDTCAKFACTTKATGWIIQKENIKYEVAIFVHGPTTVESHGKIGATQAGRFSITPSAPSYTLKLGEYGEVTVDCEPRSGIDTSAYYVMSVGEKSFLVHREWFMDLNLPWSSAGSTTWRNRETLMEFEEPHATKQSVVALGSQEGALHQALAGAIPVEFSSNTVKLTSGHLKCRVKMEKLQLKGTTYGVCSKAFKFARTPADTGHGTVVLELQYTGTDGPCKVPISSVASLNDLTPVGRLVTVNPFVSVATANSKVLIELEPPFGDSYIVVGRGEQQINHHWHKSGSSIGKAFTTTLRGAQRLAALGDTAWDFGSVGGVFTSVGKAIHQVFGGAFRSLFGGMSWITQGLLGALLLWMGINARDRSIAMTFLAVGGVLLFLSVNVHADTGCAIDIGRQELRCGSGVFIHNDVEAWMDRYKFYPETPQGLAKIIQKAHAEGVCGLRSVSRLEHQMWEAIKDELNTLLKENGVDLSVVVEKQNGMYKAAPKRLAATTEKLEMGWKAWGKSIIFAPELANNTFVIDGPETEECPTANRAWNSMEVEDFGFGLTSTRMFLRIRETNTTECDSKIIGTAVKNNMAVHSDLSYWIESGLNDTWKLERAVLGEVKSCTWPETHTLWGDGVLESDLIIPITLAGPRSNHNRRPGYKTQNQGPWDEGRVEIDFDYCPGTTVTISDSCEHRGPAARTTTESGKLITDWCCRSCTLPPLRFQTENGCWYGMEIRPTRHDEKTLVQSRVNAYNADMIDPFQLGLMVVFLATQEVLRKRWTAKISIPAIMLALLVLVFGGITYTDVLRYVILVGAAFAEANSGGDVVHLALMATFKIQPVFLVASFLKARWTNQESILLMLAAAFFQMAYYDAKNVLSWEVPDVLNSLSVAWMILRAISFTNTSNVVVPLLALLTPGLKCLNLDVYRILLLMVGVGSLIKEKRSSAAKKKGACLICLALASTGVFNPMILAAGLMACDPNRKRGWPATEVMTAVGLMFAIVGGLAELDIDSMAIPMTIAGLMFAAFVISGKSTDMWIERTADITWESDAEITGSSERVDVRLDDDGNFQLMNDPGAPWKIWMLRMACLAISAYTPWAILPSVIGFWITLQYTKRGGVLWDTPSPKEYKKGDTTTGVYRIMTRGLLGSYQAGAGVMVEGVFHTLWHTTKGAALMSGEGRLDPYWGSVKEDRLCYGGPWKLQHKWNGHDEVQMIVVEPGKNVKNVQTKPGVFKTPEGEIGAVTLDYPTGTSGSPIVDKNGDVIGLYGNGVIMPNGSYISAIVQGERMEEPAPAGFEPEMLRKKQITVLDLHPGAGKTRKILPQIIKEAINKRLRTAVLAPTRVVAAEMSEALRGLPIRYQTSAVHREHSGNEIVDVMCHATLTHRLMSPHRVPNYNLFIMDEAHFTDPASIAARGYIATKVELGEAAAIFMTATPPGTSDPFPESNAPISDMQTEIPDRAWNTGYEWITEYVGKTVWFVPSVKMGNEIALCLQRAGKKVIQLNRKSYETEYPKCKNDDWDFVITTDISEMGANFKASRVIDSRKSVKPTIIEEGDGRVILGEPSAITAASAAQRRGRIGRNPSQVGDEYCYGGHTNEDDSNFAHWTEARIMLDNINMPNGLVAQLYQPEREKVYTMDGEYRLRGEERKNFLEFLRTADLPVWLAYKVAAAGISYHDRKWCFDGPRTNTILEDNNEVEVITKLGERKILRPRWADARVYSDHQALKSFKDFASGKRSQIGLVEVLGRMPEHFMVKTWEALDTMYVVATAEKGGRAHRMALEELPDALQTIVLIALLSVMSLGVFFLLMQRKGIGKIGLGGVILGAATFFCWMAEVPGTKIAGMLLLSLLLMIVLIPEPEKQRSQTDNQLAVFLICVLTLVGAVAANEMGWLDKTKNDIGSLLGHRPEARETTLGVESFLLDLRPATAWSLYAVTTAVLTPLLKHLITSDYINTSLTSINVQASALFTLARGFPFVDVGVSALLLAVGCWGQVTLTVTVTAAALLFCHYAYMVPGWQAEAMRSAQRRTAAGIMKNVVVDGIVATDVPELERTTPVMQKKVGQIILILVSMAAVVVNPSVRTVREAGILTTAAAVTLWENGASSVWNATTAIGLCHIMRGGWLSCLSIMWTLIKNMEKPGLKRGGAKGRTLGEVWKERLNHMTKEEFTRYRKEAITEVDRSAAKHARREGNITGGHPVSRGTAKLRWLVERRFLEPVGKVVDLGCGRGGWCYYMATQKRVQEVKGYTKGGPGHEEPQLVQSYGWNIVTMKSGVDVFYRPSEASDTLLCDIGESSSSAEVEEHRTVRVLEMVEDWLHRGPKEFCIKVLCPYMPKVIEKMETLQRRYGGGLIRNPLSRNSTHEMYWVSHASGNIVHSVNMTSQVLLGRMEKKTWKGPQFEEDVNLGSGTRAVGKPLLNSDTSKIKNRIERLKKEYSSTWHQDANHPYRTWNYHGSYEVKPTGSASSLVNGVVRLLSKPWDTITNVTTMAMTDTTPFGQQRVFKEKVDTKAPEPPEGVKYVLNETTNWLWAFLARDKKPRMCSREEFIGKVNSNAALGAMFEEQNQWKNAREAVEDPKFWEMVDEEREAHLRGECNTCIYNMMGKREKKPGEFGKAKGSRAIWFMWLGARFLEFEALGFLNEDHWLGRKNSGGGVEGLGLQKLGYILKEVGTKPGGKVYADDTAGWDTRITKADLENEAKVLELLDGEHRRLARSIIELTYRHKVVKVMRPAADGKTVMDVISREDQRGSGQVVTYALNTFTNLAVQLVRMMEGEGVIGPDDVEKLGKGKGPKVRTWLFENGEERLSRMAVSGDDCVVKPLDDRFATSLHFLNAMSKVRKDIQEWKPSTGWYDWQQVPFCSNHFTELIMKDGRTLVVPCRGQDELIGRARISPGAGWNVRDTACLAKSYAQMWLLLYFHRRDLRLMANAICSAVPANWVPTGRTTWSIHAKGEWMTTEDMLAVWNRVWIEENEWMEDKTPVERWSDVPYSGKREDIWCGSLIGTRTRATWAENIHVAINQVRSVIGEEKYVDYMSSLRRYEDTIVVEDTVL

Row | Compound | half-life at 100 µM [1] [min] | inhibition (Trypsin (Homo sapiens)) | inhibition [2] [%] | EC50 (dengue virus type 2 [3]) [nM] | EC90 (dengue virus type 2 [3]) [µM] | Activity [4] [µM] | inhibition [5] | Papp at 5 h, 200 µM [6] [×10⁻⁶ cm/s] | inhibition [7] | inhibition at 12.5 µM (dengue virus type 2 [8]) [%] | Activity [9] [µM] | metabolised at 2 h, 0.1 mg/ml [10] [%] | CC50 at 24 h [11] [µM] | Activity [12] [%] | Activity (Huh-7 [13]) [%] | EC50 (Genome polyprotein [14]) [nM] | remaining at 2 h, 0.1 mg/ml [16] [%] | Stabilty [19] | Ki (Genome polyprotein [20]) [µM] | metabolised at 2 h, 0.1 mg/ml [15] [%] | other results
1 | NC(=O)c1cccc(NC(=O)[C@@H](NC(=O)c2ccc(N3CCOCC3)cc2)c2ccc(OCc3ccccc3)cc2)c1 | 27 | inactive | 79 | 850 | 15 | 181 | Active | 1.7 | inactive | 96 | 8.1 | 40 | > 100 | 7.1 | < 20 | 2200 | – | – | – | – | Stabilty ([15]; isolated protein, 2 h): Unstable
2 | NC(=O)c1cccc(NC(=O)[C@@H](NC(=O)c2ccc(-c3ccc(Cl)cc3)cc2)c2ccc(OCc3ccccc3)cc2)c1 | – | inactive | 78 | 1600 | 4.7 | 187 | Active | 0.7 | inactive | 100 | 3.7 | – | > 25 | 5.5 | < 20 | 1200 | 70 | Stable | 6.9 | 25 | inhibition [17]: Active; inhibition [18]: Active; Ki (Genome polyprotein [21]): 4.1 µM
3 | CCCCCC(=O)N[C@H](C(=O)NCc1ccc(C(N)=O)cc1)c1ccc(OCc2ccccc2)cc1 | – | inactive | 66 | – | – | – | – | – | inactive | – | – | – | > 100 | – | – | 6300 | – | – | – | – | permeability ([6]; pampa, 5 h, 200 µM): Impermeable; Activity (Huh-7 [22]): < 20%; inhibition at 10 µM (dengue virus type 2 [23]): 34%
4 | NC(=O)c1cccc(NC(=O)[C@@H](NC(=O)c2ccc(Oc3ccc(C(F)(F)F)cc3)cc2)c2ccc(OCc3ccccc3)cc2)c1 | – | inactive | 76 | 240 | 4.8 | 188 | Active | 1.4 | inactive | 100 | 6.9 | – | > 100 | 3.7 | < 20 | 1200 | 70 | Stable | 6.3 | 25 | –
5 | CCCCCC(=O)N[C@H](C(=O)NCc1ccc(NC(=N)N)cc1)c1ccc(OCc2ccccc2)cc1 | 55 | – | – | – | – | – | Active | – | – | – | – | 40 | – | – | – | – | – | – | – | 25 | –
